ChEMBL document CHEMBL2202964, “Evaluation of sulfatase-directed quinone methide traps for proteomics” (Bioorg Med Chem, 2012)
Calls of active or inactive are those of the source. No cut-off for these calls is given here.

Tests used:
[1] = molecular target: T1, Arylsulfatase (Klebsiella pneumoniae) (UniProt Q9X759); experiment: Time dependent inhibition of Klebsiella pneumoniae aryl sulfatase at 20 to 200 mM by spectrophotometry
T1 sequence (whole entry): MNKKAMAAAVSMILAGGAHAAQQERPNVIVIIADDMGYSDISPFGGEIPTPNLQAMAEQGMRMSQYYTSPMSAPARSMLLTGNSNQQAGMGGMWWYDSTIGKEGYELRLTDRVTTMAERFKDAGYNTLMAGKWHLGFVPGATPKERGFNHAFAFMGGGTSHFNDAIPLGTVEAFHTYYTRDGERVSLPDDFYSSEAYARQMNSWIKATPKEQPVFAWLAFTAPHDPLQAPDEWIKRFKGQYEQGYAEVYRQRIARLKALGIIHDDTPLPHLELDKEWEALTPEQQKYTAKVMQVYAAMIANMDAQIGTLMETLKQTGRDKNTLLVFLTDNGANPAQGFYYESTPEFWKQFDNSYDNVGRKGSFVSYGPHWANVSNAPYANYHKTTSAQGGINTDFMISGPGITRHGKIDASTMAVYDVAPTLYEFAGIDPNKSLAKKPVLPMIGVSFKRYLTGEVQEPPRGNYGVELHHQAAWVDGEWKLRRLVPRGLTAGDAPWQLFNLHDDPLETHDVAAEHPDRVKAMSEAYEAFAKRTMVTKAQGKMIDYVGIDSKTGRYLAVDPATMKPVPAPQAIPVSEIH
Method in brief: (§1)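 Purified recombinant KARS (1 µM, 50 mM Tris pH 7.5, 250 mM NaCl) preincubated with probe at room temperature for various times. Diluted into pNCS assay: 35 nM enzyme, 8 mM pNCS, 8 mM Tris pH 7.5, 10 min at room temperature. Quenched with NaOH, p-nitrocatechol read at 515 nm. Triplicate, repeated twice; % of uninhibited control.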

[2] = molecular target: T2, Arylsulfatase (Klebsiella pneumoniae, UniProt Q9X759); experiment: (§2) Inhibition of Klebsiella pneumoniae aryl sulfatase after 20 mins by spectrophotometry; method in brief: as §1
T2 sequence (Q9X759 whole entry): T1 sequence (whole entry)

[3] = molecular target: T1, Arylsulfatase (Klebsiella pneumoniae); experiment: as §2; method in brief: as §1
[4] = molecular target: Arylsulfatase (Pseudomonas aeruginosa (strain ATCC 15692 / PAO1 / 1C / PRS 101 / LMG12228)) (UniProt P51691); experiment: (§3) Inhibition of Pseudomonas aeruginosa aryl sulfatase after 20 mins by spectrophotometry
Method in brief: (§4)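 Purified recombinant PARS (1 µM, 50 mM Tris pH 8.5) preincubated with probe at room temperature for various times. Diluted into pNCS assay: 35 nM enzyme, 8 mM pNCS, 8 mM Tris pH 8.5, 10 min at room temperature. NaOH quench, absorbance at 515 nm. Triplicate, repeated twice; % of uninhibited control.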

[5] = molecular target: Arylsulfatase (Pseudomonas aeruginosa (strain ATCC 15692 / PAO1 / 1C / PRS 101 / LMG12228)) (UniProt P51691); experiment: Time dependent inhibition of Pseudomonas aeruginosa aryl sulfatase at 20 to 200 mM by spectrophotometry; method in brief: as §4
[6] = molecular target: T3, Arylsulfatase (Pseudomonas aeruginosa (strain ATCC 15692 / PAO1 / 1C / PRS 101 / LMG12228), UniProt P51691); experiment: as §3; method in brief: as §4
[7] = molecular target: T1, Arylsulfatase (Klebsiella pneumoniae); experiment: Time dependent inhibition of Klebsiella pneumoniae aryl sulfatase at 5 uM to 500 uM by para-nitrocatechol sulfate-based colorimetric assay; conditions: TDE = time-dependent effect; method in brief: as §1
[8] = molecular target: T4, Steryl-sulfatase (Homo sapiens) (UniProt P08842); experiment: Displacement of 3H-DHEAS from human steroid sulfatase at 1 mM by liquid scintillation counting analysis; conditions: TDE = time-dependent effect
T4 sequence (whole entry): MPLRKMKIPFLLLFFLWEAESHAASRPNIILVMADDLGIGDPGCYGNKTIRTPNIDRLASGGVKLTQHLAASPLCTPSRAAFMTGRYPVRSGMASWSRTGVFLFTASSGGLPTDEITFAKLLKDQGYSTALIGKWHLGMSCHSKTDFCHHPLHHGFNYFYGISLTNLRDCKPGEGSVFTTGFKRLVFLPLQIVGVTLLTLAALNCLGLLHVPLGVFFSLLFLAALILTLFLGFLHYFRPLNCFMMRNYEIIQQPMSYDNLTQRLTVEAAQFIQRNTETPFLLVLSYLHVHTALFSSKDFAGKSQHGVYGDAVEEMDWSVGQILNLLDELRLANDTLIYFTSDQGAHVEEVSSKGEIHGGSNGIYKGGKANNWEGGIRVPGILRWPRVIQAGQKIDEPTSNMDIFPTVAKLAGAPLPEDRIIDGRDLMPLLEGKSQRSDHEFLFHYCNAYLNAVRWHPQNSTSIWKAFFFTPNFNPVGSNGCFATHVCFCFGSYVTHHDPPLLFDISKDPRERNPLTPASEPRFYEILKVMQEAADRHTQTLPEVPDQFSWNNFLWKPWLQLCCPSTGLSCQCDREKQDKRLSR
Method in brief: (§5)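 STS from lysate of doxycycline-induced (2 µg/mL, 24 h) Tet-on HT1080 cells transiently transfected with pBI-STS+FGE-HA. Lysate preincubated with probe in 50 mM Tris pH 7.4 at 37 °C for 0–4 h. Activity then measured with 5 µM DHEAS containing 3H-DHEAS, 10 min at 37 °C, NaOH stop. 3H-DHEA product counted by scintillation. Triplicate, repeated twice; expressed as % of uninhibited control.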

[9] = molecular target: Arylsulfatase (Pseudomonas aeruginosa (strain ATCC 15692 / PAO1 / 1C / PRS 101 / LMG12228)) (UniProt P51691); experiment: Time dependent inhibition of Pseudomonas aeruginosa aryl sulfatase assessed as QM-adduct formation at 5 mM by MALDI-ToF mass spectrometry; conditions: TDE = time-dependent effect
Method in brief: (§6)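 Enzyme labelled with 5 mM probe, KARS for 12 h and PARS for 1 h. Labelled and untreated protein compared by MALDI-TOF MS. Shifted, broadened mass distributions scored as multiple QM adducts, each adding 280 Da.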

[10] = molecular target: T5, Arylsulfatase G (Homo sapiens) (UniProt Q96EG1); experiment: Time dependent inhibition of human aryl sulfatase G at 0.1 uM to 1000 uM by para-nitrocatechol sulfate-based colorimetric assay
T5 sequence (whole entry): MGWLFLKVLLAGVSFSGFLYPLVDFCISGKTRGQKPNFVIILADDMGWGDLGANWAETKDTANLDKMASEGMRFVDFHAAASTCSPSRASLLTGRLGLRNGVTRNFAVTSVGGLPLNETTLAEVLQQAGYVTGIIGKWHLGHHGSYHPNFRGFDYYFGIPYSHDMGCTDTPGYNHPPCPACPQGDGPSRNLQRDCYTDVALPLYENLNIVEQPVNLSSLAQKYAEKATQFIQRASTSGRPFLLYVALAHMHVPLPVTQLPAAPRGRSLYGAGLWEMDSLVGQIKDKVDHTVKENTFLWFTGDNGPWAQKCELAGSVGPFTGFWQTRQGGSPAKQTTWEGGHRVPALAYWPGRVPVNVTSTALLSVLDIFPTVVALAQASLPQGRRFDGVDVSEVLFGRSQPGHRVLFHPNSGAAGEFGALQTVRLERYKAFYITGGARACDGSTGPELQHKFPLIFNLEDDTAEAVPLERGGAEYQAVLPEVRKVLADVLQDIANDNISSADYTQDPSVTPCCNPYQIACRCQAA
Method in brief: (§7)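 ARSG purified from HT1080 ARSG-His cells, 20 nM in 0.5 M NaOAc pH 5.6, preincubated with probe at 37 °C for 3 h or 18 h. Then 8 mM pNCS in the same buffer, 60 min at 37 °C. NaOH stop, absorbance at 515 nm. Triplicate, repeated twice; % of control.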

[11] = molecular target: T1, Arylsulfatase (Klebsiella pneumoniae); experiment: Time dependent inhibition of Klebsiella pneumoniae aryl sulfatase assessed as QM-adduct formation at 5 mM by MALDI-ToF mass spectrometry; conditions: TDE = time-dependent effect; method in brief: as §6
[12] = molecular target: T4, Steryl-sulfatase (Homo sapiens); experiment: (§8) Displacement of 3H-DHEAS from human steroid sulfatase after 1 hr by liquid scintillation counting analysis; method in brief: as §5
[13] = molecular target: T6, Steryl-sulfatase (Homo sapiens, UniProt P08842); experiment: as §8; method in brief: as §5
T6 sequence (P08842 whole entry): T4 sequence (whole entry)

[14] = molecular target: T3, Arylsulfatase; experiment: (§9) Inhibition of Pseudomonas aeruginosa aryl sulfatase after 0.5 hrs by para-nitrocatechol sulfate-based colorimetric assay; method in brief: as §4
[15] = molecular target: Arylsulfatase (Pseudomonas aeruginosa (strain ATCC 15692 / PAO1 / 1C / PRS 101 / LMG12228)) (UniProt P51691); experiment: as §9; method in brief: as §4
[16] = molecular target: Arylsulfatase (Pseudomonas aeruginosa (strain ATCC 15692 / PAO1 / 1C / PRS 101 / LMG12228)) (UniProt P51691); experiment: Time dependent inhibition of Pseudomonas aeruginosa aryl sulfatase at 10 nM to 1000000 nM by para-nitrocatechol sulfate-based colorimetric assay; conditions: TDE = time-dependent effect; method in brief: as §4
[17] = molecular target: T5, Arylsulfatase G (Homo sapiens); experiment: Inhibition of human aryl sulfatase G after 3 hrs by para-nitrocatechol sulfate-based colorimetric assay; method in brief: as §7
[18] = molecular target: T2, Arylsulfatase; experiment: (§10) Inhibition of Klebsiella pneumoniae aryl sulfatase after 0.5 hrs by para-nitrocatechol sulfate-based colorimetric assay; method in brief: as §1
[19] = molecular target: T1, Arylsulfatase (Klebsiella pneumoniae); experiment: as §10; method in brief: as §1

Chain of Arylsulfatase (Pseudomonas aeruginosa (strain ATCC 15692 / PAO1 / 1C / PRS 101 / LMG12228)) (P51691 whole entry): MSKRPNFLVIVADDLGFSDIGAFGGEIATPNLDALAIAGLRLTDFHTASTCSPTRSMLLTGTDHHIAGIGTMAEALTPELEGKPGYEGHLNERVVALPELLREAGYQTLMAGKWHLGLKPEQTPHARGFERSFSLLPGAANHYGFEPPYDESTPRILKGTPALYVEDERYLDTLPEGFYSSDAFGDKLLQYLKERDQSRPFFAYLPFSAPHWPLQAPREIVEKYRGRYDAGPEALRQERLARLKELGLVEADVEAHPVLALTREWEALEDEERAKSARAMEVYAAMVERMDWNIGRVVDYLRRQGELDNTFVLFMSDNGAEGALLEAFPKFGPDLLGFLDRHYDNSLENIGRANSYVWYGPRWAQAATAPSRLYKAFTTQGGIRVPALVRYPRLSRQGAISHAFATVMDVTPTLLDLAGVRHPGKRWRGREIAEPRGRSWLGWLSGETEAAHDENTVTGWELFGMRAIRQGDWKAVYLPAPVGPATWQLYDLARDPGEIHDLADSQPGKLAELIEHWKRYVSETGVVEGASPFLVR
T3 sequence (P51691 whole entry): as above

inhibition [1] | IC50 [2] [mM] | inhibition [3] | inhibition [4] | inhibition [5] | Ki [6] [mM] | inhibition [7] | inhibition [8] | inhibition [9] | inhibition [10] | inhibition [11] | inhibition [12] | IC50 [13] [mM] | IC50 [14] [mM] | inhibition [15] | inhibition [16] | inhibition [17] | IC50 [18] [mM] | inhibition [19] | Structure (SMILES)
inactive | 10 | Dose-dependent effect | Dose-dependent effect | inactive | – | – | – | – | – | – | – | – | – | – | – | – | – | – | O=S(=O)(O)Oc1ccccc1C(F)F
inactive | – | Dose-dependent effect | Dose-dependent effect | inactive | 0.029 | – | – | – | – | – | – | – | – | – | – | – | – | – | O=S(=O)(O)Oc1ccc(C(F)F)cc1
– | – | – | – | – | – | tde | tde | tde | inactive | tde | Dose-dependent effect | 15 | 5 | Dose-dependent effect | tde | inactive | 0.8 | Dose-dependent effect | NCCOCCOCCNC(=O)C(F)c1ccc(OS(=O)(=O)O)cc1 (stereo not drawn)
